Converted amounts (≈) assume the structure as drawn.
Assays:
[1] = test system: Mycobacteroides abscessus; assay: Antibacterial activity against Mycobacterium abscessus CIP104536 after 3 to 5 days by two fold serial dilution method; format: functional
Procedure, shortened: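 Broth microdilution per CLSI in cation-adjusted Mueller–Hinton broth; exponential-phase inoculum 5 × 10^6 CFU/mL; two-fold serial dilutions from highest concentration, solvent wells as control; 30 °C for 3−5 days; MIC read visually and confirmed by absorbance at 560 nm; triplicate on three independent occasions.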

[2] = test system: Mycobacterium tuberculosis; assay: Antibacterial activity against Mycobacterium tuberculosis by AlamarBlue assay; format: functional
[3] = test system: Vero; assay: Cytotoxicity against African green monkey Vero cells; format: cell-based; conditions: Chlorocebus sabaeus
[4] = Selectivity index, ratio of IC50 for African green monkey Vero cells to MIC for Mycobacterium abscessus CIP104536; format: toxicity; conditions: read-out: Selectivity Index
[5] = Selectivity index, ratio of IC50 for African green monkey Vero cells to MIC=<90 for Mycobacterium tuberculosis; format: toxicity; conditions: read-out: Selectivity Index
[6] = test system: Mycobacteroides abscessus; assay: Antibacterial activity against CF patient derived Mycobacterium abscessus subsp. massiliense isolate 212 smooth variant after 3 to 5 days by two fold serial dilution method; format: functional
Procedure, shortened: (§1)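 Broth microdilution in cation-adjusted Mueller−Hinton broth per CLSI; inoculum 5 × 10^6 CFU/mL of exponential-phase bacteria; two-fold serial dilutions, solvent-only wells as control; 30 °C for 3−5 days; MIC read visually and confirmed by absorbance at 560 nm; triplicate on three independent occasions.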

[7] = Antibacterial activity against CF patient derived Mycobacterium abscessus subsp. bolletii isolate 112 rough variant after 3 to 5 days by two fold serial dilution method; format: functional; conditions: Mycobacteroides abscessus; procedure, shortened: as §1
[8] = Antibacterial activity against CF patient derived Mycobacterium abscessus subsp. bolletii isolate 116 smooth variant after 3 to 5 days by two fold serial dilution method; format: functional; conditions: Mycobacteroides abscessus; procedure, shortened: as §1
[9] = Antibacterial activity against CF patient derived Mycobacterium abscessus subsp. bolletii isolate 97 smooth variant after 3 to 5 days by two fold serial dilution method; format: functional; conditions: Mycobacteroides abscessus; procedure, shortened: as §1
[10] = test system: Mycobacteroides abscessus; assay: Antibacterial activity against CF patient derived Mycobacterium abscessus subsp. massiliense isolate 185 smooth variant after 3 to 5 days by two fold serial dilution method; format: functional; procedure, shortened: as §1
[11] = Antibacterial activity against non CF patient derived Mycobacterium abscessus subsp. bolletii isolate 19 rough variant after 3 to 5 days by two fold serial dilution method; format: functional; conditions: Mycobacteroides abscessus; procedure, shortened: as §1
[12] = test system: Mycobacteroides abscessus; assay: Antibacterial activity against CF patient derived Mycobacterium abscessus subsp. massiliense isolate 140 smooth variant after 3 to 5 days by two fold serial dilution method; format: functional; procedure, shortened: as §1
[13] = test system: Mycobacteroides abscessus; assay: Antibacterial activity against Addison's disease patient derived Mycobacterium abscessus subsp. massiliense isolate CIP108297 smooth variant after 3 to 5 days by two fold serial dilution method; format: functional; procedure, shortened: as §1
[14] = test system: Mycobacteroides abscessus; assay: Antibacterial activity against non CF patient derived Mycobacterium abscessus subsp. abscessus isolate 2587 smooth variant after 3 to 5 days by two fold serial dilution method; format: functional; procedure, shortened: as §1
[15] = Antibacterial activity against CF patient derived Mycobacterium abscessus subsp. bolletii isolate 108 rough variant after 3 to 5 days by two fold serial dilution method; format: functional; conditions: Mycobacteroides abscessus; procedure, shortened: as §1
[16] = Antibacterial activity against Mycobacterium abscessus subsp. bolletii isolate CIP108541 smooth variant after 3 to 5 days by two fold serial dilution method; format: functional; conditions: Mycobacteroides abscessus; procedure, shortened: as §1
[17] = test system: Mycobacteroides abscessus; assay: Antibacterial activity against non CF patient derived Mycobacterium abscessus subsp. abscessus isolate 3022 rough variant after 3 to 5 days by two fold serial dilution method; format: functional; procedure, shortened: as §1
[18] = test system: Mycobacteroides abscessus; assay: Antibacterial activity against CF patient derived Mycobacterium abscessus subsp. massiliense isolate 120 smooth variant after 3 to 5 days by two fold serial dilution method; format: functional; procedure, shortened: as §1
[19] = test system: Mycobacteroides abscessus; assay: Antibacterial activity against non CF patient derived Mycobacterium abscessus subsp. abscessus isolate CIP104536 smooth variant after 3 to 5 days by two fold serial dilution method; format: functional; procedure, shortened: as §1
[20] = test system: Mycobacteroides abscessus; assay: Antibacterial activity against CF patient derived Mycobacterium abscessus subsp. abscessus isolate 2648 rough variant after 3 to 5 days by two fold serial dilution method; format: functional; procedure, shortened: as §1
[21] = test system: Mycobacteroides abscessus; assay: Antibacterial activity against CF patient derived Mycobacterium abscessus subsp. massiliense isolate 100 smooth variant after 3 to 5 days by two fold serial dilution method; format: functional; procedure, shortened: as §1
[22] = test system: Mycobacteroides abscessus; assay: Antibacterial activity against CF patient derived Mycobacterium abscessus subsp. massiliense isolate 210 rough variant after 3 to 5 days by two fold serial dilution method; format: functional; procedure, shortened: as §1
[23] = Antibacterial activity against non CF patient derived Mycobacterium abscessus subsp. bolletii isolate 17 smooth variant after 3 to 5 days by two fold serial dilution method; format: functional; conditions: Mycobacteroides abscessus; procedure, shortened: as §1
[24] = test system: Mycobacteroides abscessus; assay: Antibacterial activity against CF patient derived Mycobacterium abscessus subsp. abscessus isolate 2524 rough variant after 3 to 5 days by two fold serial dilution method; format: functional; procedure, shortened: as §1
[25] = test system: Mycobacteroides abscessus; assay: Antibacterial activity against Addison's disease patient derived Mycobacterium abscessus subsp. massiliense isolate CIP108297 rough variant after 3 to 5 days by two fold serial dilution method; format: functional; procedure, shortened: as §1
[26] = test system: Mycobacteroides abscessus; assay: Antibacterial activity against CF patient derived Mycobacterium abscessus subsp. abscessus rough variant after 3 to 5 days by two fold serial dilution method; format: functional; procedure, shortened: as §1
[27] = Antibacterial activity against CF patient derived Mycobacterium abscessus subsp. bolletii isolate 114 smooth variant after 3 to 5 days by two fold serial dilution method; format: functional; conditions: Mycobacteroides abscessus; procedure, shortened: as §1
[28] = test system: Mycobacteroides abscessus; assay: Antibacterial activity against CF patient derived Mycobacterium abscessus subsp. abscessus isolate 3321 smooth variant after 3 to 5 days by two fold serial dilution method; format: functional; procedure, shortened: as §1
[29] = test system: Mycobacteroides abscessus; assay: Antibacterial activity against non CF patient derived Mycobacterium abscessus subsp. abscessus isolate CIP104536 rough variant after 3 to 5 days by two fold serial dilution method; format: functional; procedure, shortened: as §1
[30] = test system: Mycobacteroides abscessus; assay: Antibacterial activity against CF patient derived Mycobacterium abscessus subsp. massiliense isolate 111 smooth variant after 3 to 5 days by two fold serial dilution method; format: functional; procedure, shortened: as §1
[31] = test system: Mycobacteroides abscessus; assay: Antibacterial activity against CF patient derived Mycobacterium abscessus subsp. massiliense isolate 122 smooth variant after 3 to 5 days by two fold serial dilution method; format: functional; procedure, shortened: as §1
[32] = test system: Mycobacteroides abscessus; assay: Antibacterial activity against CF patient derived Mycobacterium abscessus subsp. abscessus isolate 2069 smooth variant after 3 to 5 days by two fold serial dilution method; format: functional; procedure, shortened: as §1
[33] = test system: Mycobacteroides abscessus; assay: Antibacterial activity against CF patient derived Mycobacterium abscessus subsp. abscessus isolate 1298 smooth variant after 3 to 5 days by two fold serial dilution method; format: functional; procedure, shortened: as §1
[34] = test system: Mycobacteroides abscessus; assay: Antibacterial activity against CF patient derived Mycobacterium abscessus subsp. abscessus smooth variant after 3 to 5 days by two fold serial dilution method; format: functional; procedure, shortened: as §1
[35] = test system: Mycobacteroides abscessus; assay: Antibacterial activity against CF patient derived Mycobacterium abscessus subsp. massiliense isolate 107 smooth variant after 3 to 5 days by two fold serial dilution method; format: functional; procedure, shortened: as §1
[36] = test system: Mycobacterium tuberculosis; assay: Inhibition of C-terminal His-tagged Mycobacterium tuberculosis Ag85C expressed in Escherichia coli C41 (DE3) at 2.5 to 50 uM after 1 hr by resorufin butyrate-based fluorescence assay
Procedure, shortened: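 Purified Ag85C mycolyltransferase activity measured with the fluorescent probe resorufin butyrate; compounds tested at 2.5 to 50 μM.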

Cc1cccc2[nH]c(C(=O)NC3CCCCCC3)cc12
MIC [1]: 0.25 µg/mL (≈ 0.925 µM) | MIC=<90 [2]: 0.0313 µg/mL (≈ 0.116 µM)

Cc1cc(C)c2cc(CNC3CCCCCCC3)[nH]c2c1
MIC [1]: 0.5 µg/mL (≈ 1.76 µM) | MIC=<90 [2]: 0.125 µg/mL (≈ 0.439 µM)

C[C@@H]1[C@@H](NC(=O)c2cc3c(F)cc(F)cc3[nH]2)C[C@H]2C[C@@H]1C2(C)C
IC50 [3]: ≥ 64 µg/mL | selectivity ratio [4]: ≥ 2 | selectivity ratio [5]: ≥ 16400 | MIC [1]: 32 µg/mL (≈ 96.3 µM) | MIC=<90 [2]: 0.0039 µg/mL (≈ 0.0117 µM)

O=C(Nc1nc2ccc(OC(F)(F)F)cc2s1)C1CCCCCC1
MIC [1]: > 32 µg/mL | MIC=<90 [2]: 128 µg/mL (≈ 357 µM)

Cc1cc(C)c2cc(C(=O)NC34CC5CC(CC(C5)C3)C4)oc2c1
MIC [1]: 1 µg/mL (≈ 3.09 µM) | MIC=<90 [2]: 1 µg/mL (≈ 3.09 µM)

C[C@@H]1[C@@H](NC(=O)c2cc3c(Cl)cc(Cl)cc3[nH]2)C[C@H]2C[C@@H]1C2(C)C
IC50 [3]: 16 µg/mL (≈ 43.8 µM) | selectivity ratio [4]: 0.125 | selectivity ratio [5]: 2050 | MIC [1]: 128 µg/mL (≈ 350 µM) | MIC=<90 [2]: 0.0078 µg/mL (≈ 0.0214 µM)

C[C@@H](NC(=O)c1cc2c(Cl)cc(Cl)cc2[nH]1)C1CCCCC1
MIC [1]: 0.5 µg/mL (≈ 1.47 µM) | MIC=<90 [2]: 2 µg/mL (≈ 5.9 µM)

CCCCCCCCNC(=O)c1cc2c(Cl)cc(Cl)cc2[nH]1
MIC [1]: > 32 µg/mL | MIC=<90 [2]: 128 µg/mL (≈ 375 µM)

NNC(=O)c1ccncc1 [ISONIAZID]
IC50 [3]: > 256 µg/mL | selectivity ratio [5]: > 6400 | MIC=<90 [2]: 0.04 µg/mL (≈ 0.292 µM)

O=C(NC1CCCCCC1)c1cc2c(F)cc(F)cc2[nH]1
MIC [1]: 0.125 µg/mL (≈ 0.428 µM) | MIC=<90 [2]: 0.031 µg/mL (≈ 0.106 µM)

NCC[C@H](O)C(=O)N[C@@H]1C[C@H](N)[C@@H](O[C@H]2O[C@H](CN)[C@@H](O)[C@H](O)[C@H]2O)[C@H](O)[C@H]1O[C@H]1O[C@H](CO)[C@@H](O)[C@H](N)[C@H]1O [AMIKACIN]
MIC [6]: 25 µg/mL (≈ 42.7 µM) | MIC [7]: > 100 µg/mL | MIC [8]: 12.5 µg/mL (≈ 21.3 µM) | MIC [9]: 12.5 µg/mL (≈ 21.3 µM) | MIC [10]: 25 µg/mL (≈ 42.7 µM) | MIC [11]: 50 µg/mL (≈ 85.4 µM) | MIC [12]: 25 µg/mL (≈ 42.7 µM) | MIC [13]: 25 µg/mL (≈ 42.7 µM) | MIC [14]: 25 µg/mL (≈ 42.7 µM) | MIC [15]: 12.8 µg/mL (≈ 21.9 µM) | MIC [16]: 25 µg/mL (≈ 42.7 µM) | MIC [17]: 12.5 µg/mL (≈ 21.3 µM) | MIC [18]: 12.5 µg/mL (≈ 21.3 µM) | MIC [19]: 25 µg/mL (≈ 42.7 µM) | MIC [20]: 12.5 µg/mL (≈ 21.3 µM) | MIC [21]: > 100 µg/mL | MIC [22]: 12.5 µg/mL (≈ 21.3 µM) | MIC [23]: 12.5 µg/mL (≈ 21.3 µM) | MIC [24]: 25 µg/mL (≈ 42.7 µM) | MIC [25]: 12.5 µg/mL (≈ 21.3 µM) | MIC [26]: 12.5 µg/mL (≈ 21.3 µM) | MIC [27]: 12.5 µg/mL (≈ 21.3 µM) | MIC [28]: 25 µg/mL (≈ 42.7 µM) | MIC [29]: 12.5 µg/mL (≈ 21.3 µM) | MIC [30]: 25 µg/mL (≈ 42.7 µM) | MIC [31]: 12.5 µg/mL (≈ 21.3 µM) | MIC [32]: 25 µg/mL (≈ 42.7 µM) | MIC [33]: 12.5 µg/mL (≈ 21.3 µM) | MIC [34]: 12.5 µg/mL (≈ 21.3 µM) | MIC [35]: 12.5 µg/mL (≈ 21.3 µM)

O=C(NC1CCCCCCC1)c1cc2c(C(F)(F)F)cc(C(F)(F)F)cc2[nH]1
MIC [1]: 0.5 µg/mL (≈ 1.23 µM) | MIC=<90 [2]: 0.0156 µg/mL (≈ 0.0384 µM)

Cc1ccc2[nH]c(C(=O)NC3CCCCCC3)cc2c1
MIC [1]: 0.25 µg/mL (≈ 0.925 µM) | MIC=<90 [2]: 0.25 µg/mL (≈ 0.925 µM)

C[C@@H]1[C@@H](NC(=O)c2cc3ccc(Br)cc3[nH]2)C[C@H]2C[C@@H]1C2(C)C
MIC [1]: 0.125 µg/mL (≈ 0.333 µM) | MIC=<90 [2]: 0.0039 µg/mL (≈ 0.0104 µM)

O=c1c2ccccc2[se]n1-c1ccccc1
inhibition [36]: Dose-dependent effect
